# Laboratory results published in ChEMBL document CHEMBL1140861, “Short antisense oligonucleotides with novel 2'-4' conformationaly restricted nucleoside analogues show improved potency without increased toxicity in animals” (J Med Chem, 2009).
# pIC50: −log10 of the molar value. Activity calls are given as the source filed them. The calls are words filed in the database; no cut-off is given here.
# What was measured:
# [1] = system: Mus musculus; experiment: Hepatotoxicity in ip dosed BALB/c mouse assessed as increase in liver ALT level at 5 to 10 times of ED50 after 72 hrs; type: toxicity, organism-based; conditions: in vivo
# [2] = system: Mus musculus; experiment: Reduction of PTEN level in ip dosed BALB/c mouse liver at 37 mg/kg by Western blot analysis; type: functional, organism-based; design: dose 37 mg/kg
# [3] = system: Mus musculus; experiment: Hepatotoxicity in BALB/c mouse assessed as increase in liver ALT level at 60 mg/kg, ip after 72 hrs; type: toxicity, organism-based; design: dose 60 mg/kg, route intraperitoneal; conditions: in vivo
# [4] = species on record: Mus musculus; experiment: Binding affinity to mouse PTEN mRNA assessed as melting temperature
# In short: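 Tm of ASO–RNA duplex, i.e. melting temperature of the ASO hybridised to its complementary RNA.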
# [5] = system: Mus musculus; experiment: Reduction of PTEN mRNA level in ip dosed BALB/c mouse liver administered twice a week for 3 weeks measured after 72 hrs of last dose; type: functional
# In short: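 Male Balb/c mice, 6 weeks old, dosed ip twice weekly for 3 weeks at 0.5, 1.5, 4.7 and 15 mg/kg (two ASOs) or 0.7, 2.3, 7.2 and 23 mg/kg (MOE control); sacrificed 72 h after last dose; ALT, liver PTEN mRNA, liver and spleen weights and body weight gain assessed; ED50 derived; errors as sd.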
# [6] = system: Mus musculus; experiment: Reduction of PTEN mRNA level in BALB/c mouse liver at 100 mg/kg, ip after 72 hrs; type: functional
# In short: (§1)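 Balb/c mice, 6 weeks old, n = 4 per dose group, single ip doses of 32, 66 or 100 mg/kg; killed 72 h after administration; serum ALT and liver PTEN mRNA quantified after sacrifice; errors as sd.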
# [7] = system: bEND; experiment: Reduction in mouse PTEN mRNA level expressed in mouse bEND cells; type: functional, cell-based
# In short: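 bEND mouse brain endothelial cells transfected with ASO using lipofectin; PTEN mRNA reduction measured over a dose range; IC50 taken from dose-response curves.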
# [8] = system: Mus musculus; experiment: Metabolic stability in BALB/c mouse liver assessed as antisense oligonucleotide level at 18 mg/kg; type: ADME, organism-based; design: dose 18 mg/kg; conditions: in vivo
# [9] = system: Mus musculus; experiment: Reduction of PTEN mRNA level in BALB/c mouse liver at 66 mg/kg, ip after 72 hrs; type: functional, organism-based; design: dose 66 mg/kg; in short: as §1
# [10] = system: Mus musculus; experiment: Reduction of PTEN mRNA level in BALB/c mouse liver at 60 mg/kg, ip after 72 hrs; type: functional, organism-based; design: dose 60 mg/kg
# [11] = system: Mus musculus; experiment: Reduction of PTEN mRNA level in BALB/c mouse liver at 32 mg/kg, ip after 72 hrs; type: functional, organism-based; design: dose 32 mg/kg; in short: as §1
# [12] = system: Mus musculus; experiment: Reduction of PTEN mRNA level in ip dosed BALB/c mouse liver after 72 hrs; type: functional
# [13] = system: Mus musculus; experiment: Hepatotoxicity in BALB/c mouse assessed as increase in liver ALT level at 32 mg/kg, ip after 72 hrs; type: toxicity, organism-based; design: dose 32 mg/kg, route intraperitoneal; conditions: in vivo; in short: as §1
# [14] = system: Mus musculus; experiment: Hepatotoxicity in BALB/c mouse assessed as increase in liver ALT level at 66 mg/kg, ip after 72 hrs; type: toxicity, organism-based; design: dose 66 mg/kg, route intraperitoneal; conditions: in vivo; in short: as §1
# [15] = system: Mus musculus; experiment: Reduction of PTEN mRNA level in BALB/c mouse liver at 37 mg/kg, ip after 72 hrs; type: functional, organism-based; design: dose 37 mg/kg
# [16] = system: Mus musculus; experiment: Hepatotoxicity in BALB/c mouse assessed as increase in liver ALT level at 100 mg/kg, ip after 72 hrs; type: toxicity, organism-based; design: dose 100 mg/kg, route intraperitoneal; conditions: in vivo; in short: as §1
compound,measurement,setting,value
Cc1cn([C@@H]2O[C@@]3(COP(O)(=S)O[C@H]4[C@H]5OC[C@]4(COP(O)(=S)O[C@H]4C[C@H](n6cc(C)c(=O)[nH]c6=O)O[C@@H]4COP(O)(=S)O[C@H]4[C@@H](O)[C@H](n6cnc7c6N=CNC7N)O[C@@H]4COP(O)(=S)O[C@H]4[C@@H](O)[C@H](n6cnc7c(=O)[nH]c(N)nc76)O[C@@H]4COP(O)(=S)O[C@H]4[C@@H](O)[C@H](n6ccc(N)nc6=O)O[C@@H]4COP(O)(=S)O[C@H]4[C@@H](O)[C@H](n6cnc7c(N)ncnc76)O[C@@H]4COP(O)(=S)O[C@H]4[C@@H](O)[C@H](n6ccc(N)nc6=O)O[C@@H]4COP(O)(=S)O[C@H]4[C@@H](O)[C@H](n6cc(C)c(=O)[nH]c6=O)O[C@@H]4COP(O)(=S)O[C@H]4[C@@H](O)[C@H](n6cnc7c(=O)[nH]c(N)nc76)O[C@@H]4COP(O)(=S)O[C@H]4[C@@H](O)[C@H](n6cnc7c(=O)[nH]c(N)nc76)O[C@@H]4COP(O)(=S)O[C@H]4[C@@H](O)[C@H](n6ccc(N)nc6=O)O[C@@H]4COP(O)(=S)O[C@H]4[C@H]6OC[C@]4(COP(O)(=S)O[C@H]4[C@H]7OC[C@]4(CO)O[C@H]7n4cc(C)c(=O)[nH]c4=O)O[C@H]6n4cc(C)c(N)nc4=O)O[C@H]5n4cc(C)c(=O)[nH]c4=O)CO[C@@H]2[C@@H]3O)c(=O)nc1N (stereo partly specified),Activity,[1],Toxic
same,Activity,[2],Active
same,Activity,[3],Non-toxic
same,Tm,[4],60.6 °C
same,ED50,[5],2.1 mg/kg
same,Activity,[6],Active
same,pIC50,[7],8.31
same,Stability,[8],25 µg/g
same,Activity,[9],Active
same,Activity,[10],Active
same,Activity,[11],Active
same,ED50,[12],6 mg/kg
same,Activity,[13],Non-toxic
same,Activity,[14],Toxic
same,Activity,[15],Active
same,Activity,[16],Toxic
